In ChEMBL document CHEMBL4330056, “Synthesis and Cytotoxic and Antiviral Profiling of Pyrrolo- and Furo-Fused 7-Deazapurine Ribonucleosides” (J Med Chem, 2018):
pEC50, pIC50: −log10 of the molar value. The source made the active and inactive calls. The calls are words filed in the database; no cut-off is given here.

How the values were obtained:
[1] = test system: U2OS; assay: Antiproliferative activity against human U2OS cells after 3 days by MTS assay; type: functional, cell-based; conditions: 72 h
[2] = test system: A549; assay: Antiproliferative activity against human A549 cells after 3 days by MTS assay; type: functional, cell-based; conditions: A549, 72 h
[3] = target: T1, Adenosine kinase (Homo sapiens, UniProt P55263); assay: Inhibition of recombinant human ADK using [3H]-adenosine as substrate after 20 mins by TLC scanner-based analysis relative to control
T1 sequence (P55263 whole entry): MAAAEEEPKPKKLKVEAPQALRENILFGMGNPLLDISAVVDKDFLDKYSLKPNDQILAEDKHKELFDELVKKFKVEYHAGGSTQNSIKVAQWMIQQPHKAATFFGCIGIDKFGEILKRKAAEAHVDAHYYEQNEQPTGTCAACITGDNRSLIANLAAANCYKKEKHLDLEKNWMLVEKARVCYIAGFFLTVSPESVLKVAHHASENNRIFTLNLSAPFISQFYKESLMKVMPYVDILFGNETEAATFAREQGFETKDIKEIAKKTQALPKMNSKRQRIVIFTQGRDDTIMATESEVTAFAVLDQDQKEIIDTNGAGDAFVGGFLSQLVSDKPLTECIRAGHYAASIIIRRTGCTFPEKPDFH
How it was run: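 ADK inhibition: 50 μM adenosine substrate with 10 μM test compound and 97 ng enzyme, 20 min at 37 °C.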

[4] = test system: HCT-116; assay: Antiproliferative activity against human HCT116 cells after 3 days by MTS assay; type: functional, cell-based; conditions: HCT-116, 72 h
[5] = test system: HL-60; assay: Antiproliferative activity against human HL60 cells after 72 hrs by XTT assay; type: functional, cell-based; conditions: HL-60, 72 h
[6] = test system: Influenza A virus; assay: Antiviral activity against Influenza A virus (A/Mexico/4108/2009(H1N1)) infected in MDCK cells assessed as inhibited virus-induced cytopathic effect incubated for 2 days by XTT assay; type: functional, organism-based
[7] = test system: HepG2; assay: Antiproliferative activity against human HepG2 cells after 72 hrs by XTT assay; type: functional, cell-based; conditions: HepG2, 72 h
[8] = test system: Human orthopneumovirus; assay: Antiviral activity against Human respiratory syncytial virus A2 infected in Hep2 cells assessed as reduction in virus-induced cytopathic effect incubated for 4 days by CellTiter-Glo viability reagent based assay; type: functional, organism-based
[9] = test system: K562; assay: Antiproliferative activity against human K562 cells after 3 days by MTS assay; type: functional, cell-based; conditions: K562, 72 h
[10] = test system: Hepatitis C virus; assay: Antiviral activity against Hepatitis C virus genotype 1b infected in human Huh-luc replicon cells after 3 days by luciferase assay; type: functional, organism-based, Hepacivirus hominis; conditions: subtype 1b, 72 h
[11] = test system: HCT-116; assay: Antiproliferative activity against p53 gene knocked out human HCT116 cells after 3 days by MTS assay; type: functional, cell-based; conditions: HCT-116, 72 h
[12] = test system: BJ; assay: Antiproliferative activity against human BJ cells after 3 days by MTS assay; conditions: 72 h
[13] = Antiproliferative activity against human K562-TAX cells after 3 days by MTS assay; type: functional, cell-based; conditions: 72 h
[14] = test system: HeLa S3; assay: Antiproliferative activity against human HeLaS3 cells after 72 hrs by XTT assay; type: functional, cell-based; conditions: HeLa S3, 72 h
[15] = test system: CCRF-CEM; assay: Antiproliferative activity against human CCRF-CEM cells after 3 days by MTS assay; type: functional, cell-based; conditions: 72 h
[16] = Cytotoxicity against human Hep2 cells assessed as reduction in cell viability after 3 days by CellTiter-Glo assay; type: cell-based; conditions: HEp-2 cells
[17] = Antiproliferative activity against human CEM-DNR-bulk cells after 3 days by MTS assay; conditions: 72 h
[18] = test system: MRC5; assay: Antiproliferative activity against human MRC5 cells after 3 days by MTS assay; conditions: MRC5, 72 h
[19] = test system: Hepatitis C virus; assay: Antiviral activity against Hepatitis C virus genotype 2a infected in human Huh-luc replicon cells after 3 days by luciferase assay; type: functional, organism-based, Hepacivirus hominis; conditions: subtype 2a, 72 h
[20] = test system: Human alphaherpesvirus 1; assay: Antiviral activity against human herpesvirus 1 HF infected in African green monkey Vero cells assessed as inhibited virus-induced cytopathic effect incubated for 3 days by XTT assay; type: functional, organism-based
[21] = test system: dengue virus type 2; assay: Antiviral activity against Dengue virus 2 Thailand/16681/84 infected in African green monkey Vero cells assessed as inhibition of virus replication incubated for 3 days by fluorescence microscopy; type: functional, organism-based
[22] = test system: Coxsackievirus B3; assay: Antiviral activity against Human coxsackie B3 Nancy infected in human HeLa cells assessed as inhibited virus-induced cytopathic effect incubated for 2 days by XTT assay; type: functional, organism-based
[23] = target: T1, Adenosine kinase; assay: Substrate activity at recombinant human ADK assessed as compound phosphorylation at 50 uM after 20 mins in presence of [3H]-adenosine by UPLC; type: ADME

| Structure (SMILES) | pIC50 [1] | pIC50 [2] | pIC50 [3] | pIC50 [4] | pIC50 [5] | Activity [6] | pIC50 [7] | Activity [8] | pIC50 [9] | pEC50 [10] | pIC50 [11] | pIC50 [12] | pIC50 [13] | pIC50 [14] | pIC50 [15] | CC50 at 72 h [16] [µM] | pIC50 [17] | pIC50 [18] | pEC50 [19] | Activity [20] | further results |
| --- | --- | --- | --- | --- | --- | --- | --- | --- | --- | --- | --- | --- | --- | --- | --- | --- | --- | --- | --- | --- | --- |
| Cc1ncnc2c1c1ccn(C)c1n2[C@@H]1O[C@H](CO)[C@@H](O)[C@H]1O | < 4.30 | < 4.30 | < 5.00 | < 4.30 | < 4.30 | inactive | < 4.30 | inactive | < 4.30 | < 4.35 | < 4.30 | < 4.30 | < 4.30 | < 4.30 | < 4.30 | > 44.4 | < 4.30 | < 4.30 | < 4.35 | inactive | Activity [21]: inactive; Activity [22]: inactive; Activity [23]: 0% |
| CN(C)c1ncnc2c1c1ccn(C)c1n2[C@@H]1O[C@H](CO)[C@@H](O)[C@H]1O | < 4.30 | < 4.30 | < 5.00 | < 4.30 | < 4.30 | inactive | < 4.30 | inactive | < 4.30 | < 4.35 | < 4.30 | < 4.30 | < 4.30 | < 4.30 | < 4.30 | > 44.4 | < 4.30 | < 4.30 | < 4.35 | inactive | Activity [21]: inactive; Activity [22]: inactive; Activity [23]: 0% |
| OC[C@H]1O[C@@H](n2c3ccoc3c3c(-c4ccco4)ncnc32)[C@H](O)[C@@H]1O | 5.38 | < 4.30 | 5.40 | < 4.30 | 5.59 | inactive | < 4.30 | inactive | 5.15 | 6.77 | < 4.30 | < 4.30 | 5.15 | < 4.30 | 6.35 | > 44.4 | < 4.30 | < 4.30 | < 4.35 | inactive | Activity [21]: inactive; Activity [22]: inactive; Activity [23]: 34% |
| Cn1ccc2c3c(-c4ccoc4)ncnc3n([C@@H]3O[C@H](CO)[C@@H](O)[C@H]3O)c21 | < 4.30 | < 4.30 | < 5.00 | < 4.30 | < 4.30 | inactive | < 4.30 | inactive | < 4.30 | 4.78 | < 4.30 | < 4.30 | < 4.30 | < 4.30 | < 4.30 | > 44.4 | < 4.30 | < 4.30 | < 4.35 | inactive | Activity [21]: inactive; Activity [22]: inactive; Activity [23]: 0% |
| CN(C)c1ncnc2c1c1occc1n2[C@@H]1O[C@H](CO)[C@@H](O)[C@H]1O | < 4.30 | < 4.30 | < 5.00 | < 4.30 | < 4.30 | inactive | < 4.30 | inactive | < 4.30 | < 4.35 | < 4.30 | < 4.30 | < 4.30 | < 4.30 | < 4.30 | > 44.4 | < 4.30 | < 4.30 | < 4.35 | inactive | Activity [21]: inactive; Activity [22]: inactive; Activity [23]: 7% |
| Cn1ccc2c1c1c(Cl)ncnc1n2[C@@H]1O[C@H](CO)[C@@H](O)[C@H]1O | 6.21 | 5.52 | < 5.00 | 6.77 | 7.22 | inactive | 6.80 | inactive | 6.74 | 6.43 | 6.82 | 5.92 | 4.30 | 6.24 | 7.22 | > 44.4 | 4.30 | 4.30 | 7.22 | inactive | Activity [21]: inactive; Activity [22]: inactive; Activity [23]: 77% |
| Cn1ccc2c3c(N)ncnc3n([C@@H]3O[C@H](CO)[C@@H](O)[C@H]3O)c21 | < 4.30 | < 4.30 | < 5.00 | < 4.30 | < 4.30 | inactive | < 4.30 | inactive | < 4.30 | 4.56 | < 4.30 | < 4.30 | < 4.30 | < 4.30 | < 4.30 | 34.6 to 44.4 | < 4.30 | < 4.30 | 4.47 | inactive | Activity [21]: inactive; Activity [22]: inactive; Activity [23]: 0% |
| CN(C)c1ncnc2c1c1c(ccn1C)n2[C@@H]1O[C@H](CO)[C@@H](O)[C@H]1O | < 4.30 | < 4.30 | < 5.00 | < 4.30 | < 4.30 | inactive | < 4.30 | inactive | < 4.30 | < 4.35 | < 4.30 | < 4.30 | < 4.30 | < 4.30 | < 4.30 | > 44.4 | < 4.30 | < 4.30 | < 4.35 | inactive | Activity [21]: inactive; Activity [22]: inactive; Activity [23]: 0% |
